ChEMBL document CHEMBL1641375, “Antitumor agents 279. Structure-activity relationship and in vivo studies of novel 2-(furan-2-yl)naphthalen-1-ol (FNO) analogs as potent and selective anti-breast cancer agents” (2011)
≈ marks a conversion by molar mass, not a printed value.

How the values were obtained:
KB = test: Cytotoxicity against human KB cells after 72 hrs by MTT assay; type: functional; conditions: read-out: ED50 (the source's name)
Method in brief: (§1)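 Focused human tumour panel: A549 (non-small cell lung), DU145 (prostate), KB (nasopharyngeal), KB-VIN (MDR KB subline selected with vincristine), MDA-MB-231 (ER-negative basal-like breast), SK-BR-3 (ER-negative, HER2-overexpressing luminal-like breast), ZR-75-1 (ER-positive, HER2-overexpressing luminal-like breast). Run by previously published methods.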

[1] = Cytotoxicity against human KBVIN cells after 72 hrs by MTT assay; type: functional; conditions: read-out: ED50 (the source's name); method in brief: as §1
A549 [2] = test: Cytotoxicity against human A549 cells after 72 hrs by MTT assay; type: functional; conditions: A549, 72 h, read-out: ED50 (the source's name); method in brief: as §1
DU-145 = test: Cytotoxicity against human DU145 cells after 72 hrs by MTT assay; type: functional; conditions: DU-145, 72 h, read-out: ED50 (the source's name); method in brief: as §1
SK-BR-3 [3] = test: Cytotoxicity against human SKBR3 cells after 72 hrs by MTT assay; type: functional; conditions: SK-BR-3, 72 h, read-out: ED50 (the source's name); method in brief: as §1
ZR-75-1 [4] = test: Cytotoxicity against human ZR-75-1 cells after 72 hrs by MTT assay; type: functional; conditions: ZR-75-1, 72 h, read-out: ED50 (the source's name); method in brief: as §1
MDA-MB-231 [5] = test: Cytotoxicity against human MDA-MB-231 cells after 72 hrs by MTT assay; type: functional; conditions: MDA-MB-231, 72 h, read-out: ED50 (the source's name); method in brief: as §1
SK-BR-3 [6] = test: Selectivity ratio, ED50 for human KB cells to ED50 for human SKBR3 cells; type: functional
SK-BR-3 [7] = test: Selectivity ratio, ED50 for human KBVIN cells to ED50 for human SKBR3 cells; type: functional
A549 [8] = test: Selectivity ratio, ED50 for human A549 cells to ED50 for human SKBR3 cells; type: functional
SK-BR-3 [9] = test: Selectivity ratio, ED50 for human DU145 cells to ED50 for human SKBR3 cells; type: functional
ZR-75-1 [10] = test: Selectivity ratio, ED50 for human ZR-75-1 cells to ED50 for human SKBR3 cells; type: functional
MDA-MB-231 [11] = test: Selectivity ratio, ED50 for human MDA-MB-231 cells to ED50 for human SKBR3 cells; type: functional
[12] = Inhibition of mammary epithelial cells proliferation in Brca1/p53-deficient C57BL/6 and 129/Sv mouse assessed as reduction of mammary gland branching point at 0.1 mg, po qd for 11 days relative to control; type: functional, Epithelial cell; conditions: in the assay text read “ip qd” for “po qd”
Method in brief: (§2)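 Three-month-old Brca1/p53-deficient or wild-type mice (C57BL/6 × 129/Sv background) received 0.1 mg i.p. daily for 11 days in DMSO/40% PEG/0.9% NaCl, or vehicle alone. Mammary gland whole mounts were fixed in Carnoy's fixative for 3 h and stained with Carmine alum overnight. Branching points were counted in three random areas totalling about 2 mm2.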

Epithelial cell = test: Inhibition of wild type mammary epithelial cells proliferation in wild type C57BL/6 and 129/Sv mouse assessed as reduction of mammary gland branching point at 0.1 mg, po qd for 11 days relative to control; type: functional; conditions: in the assay text read “ip qd” for “po qd”; method in brief: as §2
[13] = Inhibition of mammary epithelial cells proliferation in Brca1/p53-deficient C57BL/6 and 129/Sv mouse assessed as reduction of BrdU positive cells at 0.1 mg, po qd for 11 days relative to control in presence of bromodeoxyuridine treated orally with drinking water last 3 days of treatment; type: functional, Epithelial cell; conditions: in the assay text read “ip qd” for “po qd”
Method in brief: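 Three-month-old Brca1f11/f11p53f5&6/f5&6Crec or wild-type mice (mixed C57BL/6 and 129/Sv background) dosed 0.1 mg i.p. daily for 11 days. Dosing solution was 10 µL of a 10 mg/mL DMSO stock with 30 µL 40% PEG and 60 µL 0.9% NaCl; vehicle lacked compound. BrdU given in drinking water over the last 3 days. Glands fixed in 4% paraformaldehyde, paraffin-sectioned, citrate pH 6.0 antigen retrieval, anti-BrdU 1:1000. BrdU-positive cells per duct counted over ≥15 ducts/animal, ≥3 mice/genotype.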

SMILES	EC50 (KB)	EC50 [1]	EC50 (A549 [2])	EC50 (DU-145)	EC50 (SK-BR-3 [3])	EC50 (ZR-75-1 [4])	EC50 (MDA-MB-231 [5])	Ratio ED50 (SK-BR-3 [6])	Ratio ED50 (SK-BR-3 [7])	Ratio ED50 (A549 [8])	Ratio ED50 (SK-BR-3 [9])	Ratio ED50 (ZR-75-1 [10])	Ratio ED50 (MDA-MB-231 [11])	inhibition (INH) [12]	inhibition (INH) (Epithelial cell)	inhibition (INH) [13]
CCOc1c(-c2occ(C)c2C(=O)O)ccc2c(CC)cccc12	> 10 µg/mL	> 10 µg/mL	> 10 µg/mL	> 10 µg/mL	> 10 µg/mL	> 10 µg/mL	> 10 µg/mL									
CCOC(=O)c1c(C)coc1-c1ccc2c(CC)cccc2c1OC	2.2 µg/mL (≈ 6.5 µM)	1.8 µg/mL (≈ 5.32 µM)	3.8 µg/mL (≈ 11.2 µM)	2.2 µg/mL (≈ 6.5 µM)	2.5 µg/mL (≈ 7.39 µM)	3.9 µg/mL (≈ 11.5 µM)	4.3 µg/mL (≈ 12.7 µM)									
CCCOC(=O)c1c(C)coc1-c1ccc2c(CC)cccc2c1OC	> 10 µg/mL	> 10 µg/mL	> 10 µg/mL	> 10 µg/mL	> 10 µg/mL	> 10 µg/mL	> 10 µg/mL									
CCc1cccc2c(OC)c(-c3occ(C)c3C(=S)OC)ccc12	4.3 µg/mL (≈ 12.6 µM)	5.1 µg/mL (≈ 15 µM)	6.2 µg/mL (≈ 18.2 µM)	5.7 µg/mL (≈ 16.7 µM)	6.3 µg/mL (≈ 18.5 µM)	5.8 µg/mL (≈ 17 µM)	7.1 µg/mL (≈ 20.9 µM)									
CCc1cccc2c(OC)c(-c3occ(C)c3C(=O)NC)ccc12	> 10 µg/mL	> 10 µg/mL	> 10 µg/mL	> 10 µg/mL	> 10 µg/mL	> 10 µg/mL	> 10 µg/mL									
CCc1cccc2c(OC)c(-c3occ(C)c3C(=O)On3nnc4ccccc43)ccc12	> 10 µg/mL	> 10 µg/mL	> 10 µg/mL	> 10 µg/mL	> 10 µg/mL	> 10 µg/mL	> 10 µg/mL									
CCOc1c(-c2occ(C)c2C(=O)OC)ccc2c(CC)cccc12	1.8 µg/mL (≈ 5.32 µM)	1.7 µg/mL (≈ 5.02 µM)	2.4 µg/mL (≈ 7.09 µM)	1.9 µg/mL (≈ 5.61 µM)	1.9 µg/mL (≈ 5.61 µM)	1.2 µg/mL (≈ 3.55 µM)	1.1 µg/mL (≈ 3.25 µM)									
CCc1cccc2c(OC)c(-c3occ(C)c3CO)ccc12	7.1 µg/mL (≈ 24 µM)	6.6 µg/mL (≈ 22.3 µM)	9.6 µg/mL (≈ 32.4 µM)	7.2 µg/mL (≈ 24.3 µM)	0.73 µg/mL (≈ 2.46 µM)	> 10 µg/mL	> 10 µg/mL	9	9	13.2	9	> 13.7	> 13.7			
CCOc1c(-c2occ(C)c2CO)ccc2c(CC)cccc12	> 10 µg/mL	6.4 µg/mL (≈ 20.6 µM)	> 10 µg/mL	> 10 µg/mL	8.8 µg/mL (≈ 28.4 µM)	1.4 µg/mL (≈ 4.51 µM)	1.7 µg/mL (≈ 5.48 µM)									
CCc1cccc2c(OC(C)=O)c(-c3occ(C)c3COC(C)=O)ccc12	> 10 µg/mL	> 10 µg/mL	> 10 µg/mL	> 10 µg/mL	> 10 µg/mL	> 10 µg/mL	> 10 µg/mL									
CCc1cccc2c(OC)c(-c3occ(C)c3COC)ccc12	> 10 µg/mL	8.8 µg/mL (≈ 28.4 µM)	> 10 µg/mL	> 10 µg/mL	> 10 µg/mL	9.7 µg/mL (≈ 31.3 µM)										
CCOCc1c(C)coc1-c1ccc2c(CC)cccc2c1OC	> 10 µg/mL	> 10 µg/mL	> 10 µg/mL	> 10 µg/mL	> 10 µg/mL	9.1 µg/mL (≈ 28.1 µM)										
CCc1cccc2c(OC)c(-c3occ(C)c3CBr)ccc12	> 10 µg/mL	> 10 µg/mL	> 10 µg/mL	> 10 µg/mL	> 10 µg/mL	4.6 µg/mL (≈ 12.8 µM)										
CCc1cccc2c(OC)c(-c3occ(C)c3COCC(F)(F)F)ccc12	6.6 µg/mL (≈ 17.4 µM)	6 µg/mL (≈ 15.9 µM)	> 10 µg/mL	5.7 µg/mL (≈ 15.1 µM)	5.3 µg/mL (≈ 14 µM)	5.3 µg/mL (≈ 14 µM)										
CCc1cccc2c(OC)c(-c3occ(C)c3COC(C)=O)ccc12	> 10 µg/mL	> 10 µg/mL	> 10 µg/mL	> 10 µg/mL	> 10 µg/mL	3.5 µg/mL (≈ 10.3 µM)										
CCc1cccc2c(OC)c(-c3occ(C)c3COC(=O)CCN(CC)CC)ccc12	> 10 µg/mL	> 10 µg/mL	> 10 µg/mL	> 10 µg/mL	> 10 µg/mL	1.7 µg/mL (≈ 4.01 µM)	0.85 µg/mL (≈ 2.01 µM)									
CCOc1c(-c2occ(C)c2COC)ccc2c(CC)cccc12	> 10 µg/mL	5.9 µg/mL (≈ 18.2 µM)	> 10 µg/mL	> 10 µg/mL	> 10 µg/mL	> 10 µg/mL	4.9 µg/mL (≈ 15.1 µM)									
CCOc1c(-c2occ(C)c2COC(C)=O)ccc2c(CC)cccc12	> 10 µg/mL	5.8 µg/mL (≈ 16.5 µM)	> 10 µg/mL	> 10 µg/mL	> 10 µg/mL	4.9 µg/mL (≈ 13.9 µM)	> 10 µg/mL									
CCc1cccc2c(O)c(-c3occ(C)c3C(=O)O)ccc12	9.1 µg/mL (≈ 30.7 µM)	7 µg/mL (≈ 23.6 µM)		8.7 µg/mL (≈ 29.4 µM)	1 µg/mL (≈ 3.37 µM)	0.3 µg/mL (≈ 1.01 µM)								70%	29%	83%
CCc1cccc2c(OC)c(-c3occ(C)c3C(=O)OC)ccc12	1.7 µg/mL (≈ 5.24 µM)	1.3 µg/mL (≈ 4.01 µM)	1.5 µg/mL (≈ 4.62 µM)	2.2 µg/mL (≈ 6.78 µM)	1.2 µg/mL (≈ 3.7 µM)	1.3 µg/mL (≈ 4.01 µM)	2.3 µg/mL (≈ 7.09 µM)									
